The target in assay [1] is T1, N1P1 (NHERF1 PDZ domain 1) (Homo sapiens, UniProt O14745).
T1 sequence (O14745 14-94 limits assumed): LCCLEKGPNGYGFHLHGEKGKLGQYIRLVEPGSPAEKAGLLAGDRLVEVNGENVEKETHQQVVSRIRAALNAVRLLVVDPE
Put plainly: Fluorescence polarization. It is filed as binding. A digest of the protocol:
(§1)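 Test peptides were assayed by fluorescence polarization inhibition for binding to the isolated PDZ domain; the same format was applied across the five CFTR-associated PDZ domains.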

The target of assay [2] is T2, N1P2 (NHERF1 PDZ domain 2) (Homo sapiens, UniProt O14745).
T2 sequence (O14745 154-234 limits assumed): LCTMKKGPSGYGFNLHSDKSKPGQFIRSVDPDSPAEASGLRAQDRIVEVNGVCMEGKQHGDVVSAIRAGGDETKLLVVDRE
As to the kind of experiment: Fluorescence polarization. It is filed as binding. Put shortly:
as §1
For orientation: Fluorescence polarisation rises when a labelled molecule tumbles more slowly, as on binding a larger partner.

The target in assay [3] is N2P1 (NHERF2 PDZ domain 1) (Homo sapiens, UniProt Q15599). As to the kind of experiment: Fluorescence polarization. It is filed as binding.
Assay [4] addresses N2P2 (NHERF2 PDZ domain 2) (Homo sapiens, UniProt Q15599). Put plainly: Fluorescence polarization. It is filed as binding.
A further assay has as its target T3, F*-iCAL36.
T3 chain: fluorescein-ANSRWPTSII
Put plainly: fluorescence polarization.

The target in another assay is T4, SSR510 (Homo sapiens).
T4 chain: ANGLMQTSKL
Put plainly: fluorescence polarization competition.

The next assay concerns the target T5, iCAL3610.
T5 chain: ANSRWPTSII
As to the kind of experiment: fluorescence polarization competition.

The target in the next assay is T6, SSR56 (Homo sapiens, N-terminal cysteine on peptide).
T6 chain: MQTSKL
As to the kind of experiment: fluorescence polarization competition.

In a further assay the target is T7, iCAL366 (N-terminal cysteine on peptide).
T7 chain: WPTSII
As to the kind of experiment: fluorescence polarization competition.

In the next assay the target is T8, iCAL368.
T8 chain: SRWPTSII
Put plainly: fluorescence polarization competition.

The target in another assay is T9, iCAL056 (N-terminal cysteine on peptide).
T9 chain: MQTSKI
As to the kind of experiment: fluorescence polarization competition.

Another assay deals with T10, iCAL356 (N-terminal cysteine on peptide).
T10 chain: WQTSII
Put plainly: fluorescence polarization competition.

A further assay deals with T11, iCAL066 (N-terminal cysteine on peptide).
T11 chain: MQTSII
Put plainly: fluorescence polarization competition.

Another assay concerns the target T12, CFTR10 (Homo sapiens).
T12 chain: TEEEVQDTRL
Put plainly: fluorescence polarization competition.

Like-named read-outs stand apart in the source and are kept apart here. No end group written: not given here.

For `CC(C)C[C@H](NC(=O)[C@H](CCCNC(=N)N)NC(=O)[C@@H](NC(=O)[C@H](CC(=O)O)NC(=O)[C@H](CCC(N)=O)NC(=O)[C@@H](NC(=O)[C@H](CCC(=O)O)NC(=O)[C@H](CCC(=O)O)NC(=O)[C@H](CCC(=O)O)NC(=O)[C@@H](N)[C@@H](C)O)C(C)C)[C@@H](C)O)C(=O)O` [CFTR10, reference compound], the Ki – broadly, a measure of affinity in units of concentration, obtained from inhibition or displacement – in assay [1] (SD) was 0.45 ± 0.02 µM; in assay [2] (SD) it was 1.9 ± 0.1 µM.

In the case of `CSCC[C@H](NC(=O)[C@H](CC(C)C)NC(=O)CNC(=O)[C@H](CC(N)=O)NC(=O)[C@H](C)N)C(=O)N[C@@H](CCC(N)=O)C(=O)N[C@H](C(=O)N[C@@H](CO)C(=O)N[C@@H](CCCCN)C(=O)N[C@@H](CC(C)C)C(=O)O)[C@@H](C)O` [SSR5_10, reference compound], the inhibition constant (Ki) in assay [1] (SD) worked out at 24.5 ± 1.9 µM; in assay [2] (SD), 130 ± 48 µM; in assay [3] (SD) it was 38.6 ± 7.7 µM; in assay [4] (SD) it was 19.8 ± 2.7 µM.

With `CC[C@H](C)[C@H](NC(=O)[C@@H](NC(=O)[C@H](CO)NC(=O)[C@@H](NC(=O)[C@@H]1CCCN1C(=O)[C@H](Cc1c[nH]c2ccccc12)NC(=O)[C@H](CCCNC(=N)N)NC(=O)[C@H](CO)NC(=O)[C@H](CC(N)=O)NC(=O)[C@H](C)N)[C@@H](C)O)[C@@H](C)CC)C(=O)O` [iCAL36_10], the inhibition constant (Ki) in assay [1] is over 5000 µM; in assay [2] it was over 5000 µM; in assay [3], over 5000 µM; in assay [4] it was over 3000 µM.

SRWPTSII [iCAL36_8]: the inhibitory constant (Ki) in [1] was over 5000 µM; in assay [2], over 5000 µM; in assay [3] (SD), 516 ± 183 µM; in assay [4] (SD), 433 ± 154 µM.

B1: NHERF2 PDZ1 (protein)
chain: RPRLCRLVRGEQGYGFHLHGEKGRRGQFIRRVEPGSPAEAAALRAGDRLVEVNGVNVEGETHHQVVQRIKAVEGQTRLLVVDQETD
With B1, the dissociation constant Kd – broadly, the free concentration of one partner at which half of the binding sites on the other are occupied at equilibrium, for simple one-to-one binding – with F*-iCAL36 was over 1000 µM. Besides, the inhibitory constant (Ki) with SSR510 was 38.6 µM; with iCAL3610, over 5000 µM; in the assay with SSR56 it was 31.7 µM; with iCAL366, over 5000 µM; with iCAL368, 516 µM; with iCAL056, 806 µM. Also, the figures for the inhibition constant Ki with iCAL356, with iCAL066 and with CFTR10 were 496 µM, 245 µM and 1.1 µM, respectively.

B2: NHERF2 PDZ2 (protein)
chain: LRPRLCHLRKGPQGYGFNLHSDKSRPGQYIRSVDPGSPAARSGLRAQDRLIEVNGQNVEGLRHAEVVASIKAREDEARLLVVDPETD
As to B2, in the assay with F*-iCAL36, the Kd is over 1000 µM. Moreover, the Ki with SSR510 was 19.8 µM; with iCAL3610 it was over 3000 µM; in the assay with SSR56, 10 µM; in the assay with iCAL366, over 5000 µM; in the assay with iCAL368 it was 433 µM; in the assay with iCAL056, 109 µM. For the same molecule, the Ki in the assay with iCAL356 is 246 µM; in the assay with iCAL066, 166 µM; with CFTR10, 0.1 µM.

B3: NHERF1 PDZ1 (protein)
chain: LPRLCCLEKGPNGYGFHLHGEKGKLGQYIRLVEPGSPAEKAGLLAGDRLVEVNGENVEKETHQQVVSRIRAALNAVRLLVVDPETDE
The molecule B3 came in with a Kd with F*-iCAL36 of over 1000 µM. Also, the inhibition constant Ki with SSR510 was 24.5 µM; with iCAL3610, over 5000 µM; with SSR56 it was 19.3 µM; in the assay with iCAL366, over 5000 µM; in the assay with iCAL368, over 5000 µM; with iCAL056 it was 914 µM. Besides, the Ki with iCAL356 was 430 µM; in the assay with iCAL066, 245 µM; with CFTR10, 0.45 µM.

B4: NHERF1 PDZ2 (protein)
chain: RPRLCTMKKGPSGYGFNLHSDKSKPGQFIRSVDPDSPAEASGLRAQDRIVEVNGVCMEGKQHGDVVSAIRAGGDETKLLVVDRETDE
B4: the equilibrium dissociation constant (Kd) with F*-iCAL36 was over 1000 µM. The Ki with SSR510 was 130 µM; with iCAL3610, over 5000 µM; with SSR56, 50.2 µM; in the assay with iCAL366, over 5000 µM; with iCAL368, over 5000 µM; with iCAL056, 1700 µM. Further, the Ki in the assay with iCAL356 is over 5000 µM; with iCAL066, 2400 µM; with CFTR10, 1.9 µM.

The values are drawn from paper PMC3037833 (Angewandte Chemie (International ed. in English), 2010).
